Measurements: ChEMBL document CHEMBL1153046, “Synthesis and antitumor activity of substituted triazolo[4,3-a]pyrimidin-6-sulfonamide with an incorporated thiazolidinone moiety” (2009)

Columns and labels:
Assay type in all cases: functional
MCF7 = assay: Antiproliferative activity against human MCF7 cells assessed as cell growth at 100 uM after 48 hrs by alamar blue assay; details: MCF7, 48 h, read-out: Activity
In short: (§1)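 NCI three-cell-line primary screen. Cells are seeded and preincubated in microtiter plates. Compound is added at a single 10^-4 M concentration and cultures are incubated 48 h. The end-point is read with alamar blue. Results are given as percent growth relative to untreated control cells.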

SF-268 = assay: Antiproliferative activity against human SF268 cells assessed as cell growth at 100 uM after 48 hrs by alamar blue assay; details: SF-268, 48 h, read-out: Activity; in short: as §1
NCI-H460 = assay: Antiproliferative activity against human NCI-H460 cells assessed as cell growth at 100 uM after 48 hrs by alamar blue assay; details: NCI-H460, 48 h, read-out: Activity; in short: as §1

Q: Which results are given for `COc1ccc(/C=N/c2nc3[nH]nc(C)n3c(=O)c2S(=O)(=O)N/N=C/c2cccs2)cc1`?
A: growth at 100 µM (MCF7): 66%; growth at 100 µM (SF-268): 62%; growth at 100 µM (NCI-H460): 13%

Q: `COc1ccc(/C=N/c2nc3[nH]nc(C)n3c(=O)c2S(=O)(=O)NN2C(=O)C(CN3CCOCC3)SC2c2ccc(C)cc2)cc1` (stereo not drawn) was tested. Which growth at 100 µM (MCF7) did it give?
A: 67%

Q: What about the growth at 100 µM (SF-268) of the same compound?
A: 82%

Q: And the growth at 100 µM (NCI-H460)?
A: 63%

Q: For `COc1ccc(/C=N/c2nc3[nH]nc(C)n3c(=O)c2S(=O)(=O)NN2C(=O)C(CN3CCN(C)CC3)SC2c2ccc(C)cc2)cc1` (stereo not drawn), which growth at 100 µM (MCF7) is on record?
A: 55%

Q: What about the growth at 100 µM (SF-268) of the same compound?
A: 102%

Q: What about the growth at 100 µM (NCI-H460) of the same compound?
A: 109%

Q: Which growth at 100 µM (MCF7) does the source give for `COc1ccc(/C=N/c2nc3[nH]nc(C)n3c(=O)c2S(=O)(=O)Nc2ccc(OC)cc2)cc1` here?
A: 86%

Q: And the growth at 100 µM (SF-268)?
A: 91%

Q: And the growth at 100 µM (NCI-H460)?
A: 82%

Q: Which growth at 100 µM (MCF7) does the source give for `COc1ccc(/C=N/c2nc3[nH]nc(C)n3c(=O)c2S(=O)(=O)Nc2ccc(Cl)cc2)cc1` here?
A: 87%

Q: What about the growth at 100 µM (SF-268) of the same compound?
A: 87%

Q: What about the growth at 100 µM (NCI-H460) of the same compound?
A: 102%

Q: `COc1ccc(/C=N/c2nc3[nH]nc(C)n3c(=O)c2S(=O)(=O)Nc2ccc(C)cc2)cc1` was tested. Which growth at 100 µM (MCF7) did it give?
A: 83%

Q: What about the growth at 100 µM (SF-268) of the same compound?
A: 85%

Q: What about the growth at 100 µM (NCI-H460) of the same compound?
A: 89%

Q: How did the growth at 100 µM (MCF7) turn out when `COc1ccc(/C=N/c2nc3[nH]nc(C)n3c(=O)c2S(=O)(=O)NN2C(=O)CSC2c2ccc(C)cc2)cc1` (stereo not drawn) was run?
A: 72%

Q: And the growth at 100 µM (SF-268)?
A: 63%

Q: And the growth at 100 µM (NCI-H460)?
A: 67%

Q: Which growth at 100 µM (MCF7) does the source give for `COc1ccc(/C=N/c2nc3[nH]nc(C)n3c(=O)c2S(=O)(=O)N/N=C/c2ccc(C)cc2)cc1` here?
A: 87%

Q: What about the growth at 100 µM (SF-268) of the same compound?
A: 93%

Q: What about the growth at 100 µM (NCI-H460) of the same compound?
A: 83%

Q: For `COc1ccc(/C=N/NS(=O)(=O)c2c(/N=C/c3ccc(OC)cc3)nc3[nH]nc(C)n3c2=O)cc1`, which growth at 100 µM (MCF7) is on record?
A: 83%

Q: What about the growth at 100 µM (SF-268) of the same compound?
A: 85%

Q: What about the growth at 100 µM (NCI-H460) of the same compound?
A: 55%

Q: How did the growth at 100 µM (MCF7) turn out when `COc1ccc(/C=N/c2nc3[nH]nc(C)n3c(=O)c2S(=O)(=O)NN)cc1` was run?
A: 43%

Q: And the growth at 100 µM (SF-268)?
A: 55%

Q: What about the growth at 100 µM (NCI-H460) of the same compound?
A: 45%

Q: With `COc1ccc(/C=N/c2nc3[nH]nc(C)n3c(=O)c2S(=O)(=O)NN2C(=O)CSC2c2ccc(OC)cc2)cc1` (stereo not drawn) as the compound, how does the growth at 100 µM (MCF7) read?
A: 91%

Q: And the growth at 100 µM (SF-268)?
A: 94%

Q: What about the growth at 100 µM (NCI-H460) of the same compound?
A: 118%

Q: For `COc1ccc(/C=N/c2nc3[nH]nc(C)n3c(=O)c2S(=O)(=O)NN2C(=O)C(CN3CCOCC3)SC2c2ccc(Cl)cc2)cc1` (stereo not drawn), which growth at 100 µM (MCF7) is on record?
A: 94%

Q: And the growth at 100 µM (SF-268)?
A: 95%

Q: What about the growth at 100 µM (NCI-H460) of the same compound?
A: 68%

Q: What does the source list for `COc1ccc(/C=N/c2nc3[nH]nc(C)n3c(=O)c2S(=O)(=O)N/N=C/c2ccc(Cl)cc2)cc1`?
A: growth at 100 µM (MCF7): 93%; growth at 100 µM (SF-268): 101%; growth at 100 µM (NCI-H460): 73%

Q: How did the growth at 100 µM (MCF7) turn out when `COc1ccc(/C=N/c2nc3[nH]nc(C)n3c(=O)c2S(=O)(=O)NN2C(=O)C(CN3CCN(C)CC3)SC2c2ccc(Cl)cc2)cc1` (stereo not drawn) was run?
A: 102%

Q: And the growth at 100 µM (SF-268)?
A: 106%

Q: And the growth at 100 µM (NCI-H460)?
A: 86%

Q: How did the growth at 100 µM (MCF7) turn out when `COc1ccc(/C=N/c2nc3[nH]nc(C)n3c(=O)c2S(=O)(=O)NN2C(=O)CSC2c2cccs2)cc1` (stereo not drawn) was run?
A: 89%

Q: What about the growth at 100 µM (SF-268) of the same compound?
A: 98%

Q: And the growth at 100 µM (NCI-H460)?
A: 106%

Q: `COc1ccc(/C=N/c2nc3[nH]nc(C)n3c(=O)c2S(=O)(=O)NN2C(=O)CSC2c2ccc(Cl)cc2)cc1` (stereo not drawn) was tested. Which growth at 100 µM (MCF7) did it give?
A: 90%

Q: What about the growth at 100 µM (SF-268) of the same compound?
A: 84%

Q: What about the growth at 100 µM (NCI-H460) of the same compound?
A: 88%
